Source: PubChem BioAssay
OX1R antag-1 = human HCRTR1 antagonism; O43613; CHO/OX1R cells, Fluo-8 calcium fluorescence, orexin A; inhibition, % at 5 µM; 0.43% of 330,000 active;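 active = inhibition above its plate's threshold, mean inhibition of all tested compounds on the plate plus 3 SD, cut at about 37% in these data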;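 also: 0% = orexin A challenge wells and 100% = SB-334867-A antagonist wells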
GPR7 antagonist = human neuropeptides B/W receptor 1 antagonism. AID 1861. 1.1% of 290,000 active. P48145. GPR7-expressing cells, fluorescence antagonist assay. inhibition, % at 4.4 µM; in the data active = inhibition above about 16%, passing the limit was not always enough;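 also: cells stimulated with the agonist NPW; 0% = agonist with vehicle and 100% = vehicle without agonist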
Target sequence (P48145 whole entry, looked up): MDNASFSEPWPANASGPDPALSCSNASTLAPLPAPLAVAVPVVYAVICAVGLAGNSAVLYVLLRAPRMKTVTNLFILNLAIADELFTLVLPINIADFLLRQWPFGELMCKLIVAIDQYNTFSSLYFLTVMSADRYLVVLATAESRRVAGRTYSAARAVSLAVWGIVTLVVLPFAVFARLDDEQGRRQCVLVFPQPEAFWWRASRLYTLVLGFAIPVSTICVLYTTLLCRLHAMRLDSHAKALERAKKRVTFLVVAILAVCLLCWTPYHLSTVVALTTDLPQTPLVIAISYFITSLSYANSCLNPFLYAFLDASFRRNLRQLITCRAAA
TAAR1 antagonist = human TAAR1 antagonism; 1.5% of 360,000 active; CHO RD-HGA16 TAAR1, Fluo-8 calcium fluorescence, antagonist; Q96RJ0; inhibition, % at 3 µM;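 active = inhibition above a per-plate cutoff, the mean inhibition of test compounds on that plate plus 3 SD, cut at about 49% in these data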;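 also: 0% = DMSO plus EC80 beta-PEA response and 100% = DMSO alone without agonist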
Target sequence (Q96RJ0 whole entry, looked up): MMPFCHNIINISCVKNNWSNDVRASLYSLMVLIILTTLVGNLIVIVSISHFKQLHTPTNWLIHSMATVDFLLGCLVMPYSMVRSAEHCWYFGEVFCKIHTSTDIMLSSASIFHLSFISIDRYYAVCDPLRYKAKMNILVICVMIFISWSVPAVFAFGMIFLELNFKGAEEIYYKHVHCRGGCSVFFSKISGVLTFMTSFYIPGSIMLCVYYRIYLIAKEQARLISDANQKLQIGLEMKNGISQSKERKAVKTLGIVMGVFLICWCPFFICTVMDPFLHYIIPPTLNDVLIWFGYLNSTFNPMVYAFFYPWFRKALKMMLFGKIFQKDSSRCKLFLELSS
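Assay system: CHO-derived RD-HGA16 cells stably expressing human TAAR1 plus Gα16. Timing: 140 s kinetic read after compound, 140 s after agonist. Technique: kinetic Fluo-8 calcium fluorescence measurement. Measure: % inhibition of agonist calcium response.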
TAAR1 agonist = agonists of human TAAR1. CHO RD-HGA16 TAAR1, Fluo-8 calcium fluorescence; vehicle wells 0%, saturating PEA agonist 100%. activation, % at 3 µM. 0.99% of 360,000 active;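 active = activation above the mean activation of all test compounds in the run plus 3 SD, cut at about 38% in these data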
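Benchmarks: low control DMSO, high control PEA (EC100); System: CHO RD-HGA16 cells carrying human TAAR1 plus Gα16; Detection: Fluo-8 fluorescence, 5 s baseline then 140 s kinetic read; Schedule: 17-24 h plating, Fluo-8 75 min 37 °C, 30 min RT; Read-out basis: % activation from peak over basal fluorescence ratio, DMSO-to-PEA scaled.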
CHO parental Ca = signal in parental CHO cells, OX1R antagonist counter-screen | AID 463079 | 0.63% of 330,000 active | parental CHO-K1, ATP-induced calcium, Fluo-8 fluorescence | inhibition, % at 5.6 µM;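 active = inhibition above that plate's mean sample inhibition plus 3 SD, cut at about 26% in these data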;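 also: 0% = ATP-challenged DMSO wells and 100% = DMSO wells without ATP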
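Assay system – parental CHO cells · Reagent – ATP stimulus · Detection – intracellular calcium via Fluo-8 no-wash fluorescent dye · Evaluation – percent inhibition of ATP-evoked calcium rise, normalized to controls · Controls – ATP wells versus no-ATP DMSO wells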
OX1R antag-2 = OX1R (human) antagonism; AID 485270; OX1R-expressing cells, FRET antagonist read-out; inhibition, % at 6.6 µM; O43613; 1.8% of 330,000 active; in the data active = inhibition mostly above about 38%, no sharp cut-off; inactive = mostly below about 40%;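 also: 0% = agonist challenge alone and 100% = reference antagonist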
TAAR1 ag confirm = human TAAR1 agonism, confirmed. activation, % at 3 µM. AID 651783. CHO RD-HGA16 TAAR1, Fluo-8 calcium fluorescence; scaled: DMSO 0%, maximal phenethylamine 100%. 82% of 2,400 active. shares compounds with TAAR1 agonist;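 active = activation above a cutoff set at the run's mean compound activation plus 3 SD, cut at about 39% in these data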
Ga16 ag counter = nonselective agonism, TAAR1 counter-screen; shares compounds with TAAR1 agonist; CHO-Ga16 parental, Fluo-8 calcium fluorescence; normalized to maximal ATP response, DMSO zero; activation, % at 3 µM; 50% of 2,400 active; AID 651787;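 active = activation above the run cutoff, the mean activation over all tested wells plus 3 SD, cut at about 12% in these data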;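 also: 0% = DMSO wells and 100% = maximal ATP response on the peak over basal ratio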
TAAR1 desens = counter-screen for human TAAR1 agonists: agonists that desensitize TAAR1 | shares compounds with TAAR1 agonist | CHO RD-HGA16 hTAAR1, Fluo-8 calcium, beta-PEA response inhibition | inhibition, % at 3 µM | 46% of 2,400 active;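 active = inhibition above the run cutoff, the mean inhibition of all test compounds plus 3 SD, cut at about 49% in these data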;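 also: beta-PEA stimulus applied at its EC80; loss of beta-PEA calcium signal after compound pretreatment read as receptor desensitization; 0% = DMSO with beta-PEA at EC80 and 100% = DMSO alone without agonist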
Ga16 nonsel ant = nonselective Ga16 antagonism, counter-screen; shares compounds with TAAR1 agonist; inhibition, % at 3 µM; 39% of 2,400 active; CHO-Ga16 ATP-induced calcium, Fluo-8 fluorescence;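 active = inhibition above the plate's mean compound inhibition plus 3 SD, computed per plate, cut at about 22% in these data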;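 also: 0% = EC80 ATP with DMSO and 100% = DMSO wells without ATP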
* marks the source's active call; other numbers are inactive results; nt = no result given. Compounds with a hit are over-represented: about 4.6% of the library has one in this group of screens.

SMILES	OX1R antag-1	GPR7 antagonist	TAAR1 antagonist	TAAR1 agonist	CHO parental Ca	OX1R antag-2	TAAR1 ag confirm	Ga16 ag counter	TAAR1 desens	Ga16 nonsel ant
COC(=O)C1=C(C)N(Cc2cccc(C(F)(F)F)c2)C(=NCc2ccc3c(c2)OCO3)NC1c1cccc(C(F)(F)F)c1 (centres undefined)	nt	nt	34	40*	nt	nt	36	13*	25	33*
COc1ccccc1CNCc1ccc2c(c1)OCO2	nt	nt	-27	9	nt	nt	nt	nt	nt	nt
COc1ccc(NC(=O)N(Cc2cc3cc(C)ccc3[nH]c2=O)CC2CCCO2)cc1 (centres undefined)	-24	-15	-15	0	-20	7	nt	nt	nt	nt
CCOC(=O)C1=NN(C(=O)c2ccc(C)cc2)C(O)(c2ccc(Cl)cc2)C1 (centres undefined)	-9	6	73*	116*	-12	15	69*	79*	32	42*
Cc1nc(-c2ccccc2)sc1C1(C)CC(c2ccccc2F)=NO1 (centres undefined)	-25	nt	-8	9	-20	28	nt	nt	nt	nt
Cc1ccc(N2C(=O)c3cccc4c(N)ccc(c34)C2=O)c2cccnc12	74*	19*	79*	230*	65*	2	105*	126*	61*	69*
Cc1cc(Nc2ccc(Cl)cc2)nc(NCc2ccccc2)n1	-2	4	-8	55*	20	26	81*	35*	53*	29*
O=C(Nc1ccc2cn[nH]c2c1)c1c(Cl)cccc1Cl	8	5	1	1	-6	10	nt	nt	nt	nt
COc1ccc(-c2nn(-c3ccccc3)cc2C(=O)N(C)CC(=O)Nc2cccc(F)c2)cc1	-9	nt	20	2	-7	6	nt	nt	nt	nt
O=C(Nc1ncc2c(n1)CC(c1ccco1)CC2=O)c1ccco1 (centres undefined)	-12	-13	-34	2	-6	10	nt	nt	nt	nt
O=C(COC(=O)CN1C(=O)c2ccccc2C1=O)Nc1ccccc1	-2	nt	-26	48*	-4	4	57*	0	8	4
COc1ccc(S(=O)(=O)N2CCC(C(=O)N3CCc4ccccc4C3)CC2)cc1C	-13	-4	9	52*	-22	7	76*	1	20	11
COc1ccccc1CCn1cnc(-c2ccc(Br)cc2)c1C(C)C	nt	nt	36	45*	nt	nt	68*	9	53*	37*
Cc1ccccc1OCCCN1CCC(C(O)(c2ccccc2)c2ccccc2)CC1	nt	nt	34	37*	nt	nt	51*	19*	38	26*
O=C(N/N=C/c1ccc(OCc2ccc(F)cc2)cc1)c1ccccc1	0	-2	5	43*	4	26	18	3	-1	0
CCc1c(Cc2ccccc2)ncn1CCc1ccccc1OC	nt	nt	-1	52*	nt	nt	75*	2	21	10
O=C(Cn1sc2ccccc2c1=O)Nc1ccc(F)cc1	nt	nt	17	55*	nt	nt	59*	39*	33	22*
Cc1cccc(Cl)c1NC(=S)NN	-5	-2	-3	-1	-13	-2	nt	nt	nt	nt
CCOc1cc(C(=O)N/N=C/c2ccoc2)cc(OCC)c1OCC	nt	3	-1	-1	nt	nt	nt	nt	nt	nt
OC(CNC1CCCc2ccccc21)COc1ccc2ccccc2c1 (centres undefined)	-9	6	15	69*	1	6	100*	28*	70*	31*
CCCCc1nnc2c(N(C)S(=O)(=O)c3ccc(C)cc3)nc3ccccc3n12	-24	-12	-8	57*	-12	-1	0	0	2	8
O=C(C[C@H]1C/C=C\C[C@@H](Cc2ccc(F)cc2)C(=O)OC[C@H]2CCCN2C1=O)N[C@@H](CO)Cc1ccccc1	-27	nt	12	7	-16	10	nt	nt	nt	nt
Cn1cnnc1SCC(=O)Nc1ccc2nc(SCc3ccccc3)sc2c1	-34	25	2	44*	-34	29	48*	21*	24	25*
CCN(Cc1ccccc1)S(=O)(=O)c1ccc(C(=O)Nc2nnc(-c3ccccc3OC)o2)cc1	-26	-5	23	43*	-29	6	19	28*	39	33*
COc1ccc(NC(=O)CN(C)C(=O)c2cccc(S(=O)(=O)N3CCN(C)CC3)c2)cc1	-2	nt	-1	1	4	10	nt	nt	nt	nt
SMILES	OX1R antag-1	GPR7 antagonist	TAAR1 antagonist	TAAR1 agonist	CHO parental Ca	OX1R antag-2	TAAR1 ag confirm	Ga16 ag counter	TAAR1 desens	Ga16 nonsel ant
CC(=O)NCc1ccc(S(=O)(=O)N/N=C/c2ccc(N(C)C)cc2)cc1	-5	7	-14	2	-12	13	nt	nt	nt	nt
Cc1ncc([N+](=O)[O-])n1Cc1ccccc1F	2	-2	16	0	14	18	nt	nt	nt	nt
O=C(O)C1CCCCC1C(=O)NCCc1ccccc1 (centres undefined)	-12	8	86*	98*	-6	0	106*	1	92*	10
O=C(COC(=O)/C=C/c1cccc(C(F)(F)F)c1)NCc1ccc(F)cc1	-7	2	-19	2	23	8	nt	nt	nt	nt
Cn1cccc1C(=O)NC(=O)COC(=O)c1ccccc1Sc1ccccc1C#N	-9	6	26	3	-5	40	nt	nt	nt	nt
CC(CNC(=O)C1CCCCC1C(=O)O)c1ccccc1 (centres undefined)	-3	-7	nt	nt	-5	5	nt	1	nt	11
O=C(NC(=O)c1ccccc1O)c1ccc(C(F)(F)F)cc1	9	9	-7	12	6	24	nt	nt	nt	nt
CN(CCCC1CCCC1)C(=O)c1cc(COc2ccc(F)c(F)c2)on1	-22	7	-4	0	-17	9	nt	nt	nt	nt
Cc1cccc(NC(=O)N(Cc2nc3ccccc3c(=O)[nH]2)C2CCCC2)c1	-33	1	-14	6	-22	14	nt	nt	nt	nt
CCCCOc1ccc(C(=O)NCCc2cccs2)cc1	-19	-4	nt	nt	-21	21	nt	nt	nt	nt
Cc1nn(-c2ccccc2)c(C)c1/C=N/n1c(-c2ccc(Cl)cc2)n[nH]c1=S	-3	-2	3	3	-9	3	nt	nt	nt	nt
CCc1ccc(/C=N/NC(=O)c2nnn(-c3nonc3N)c2CN2CCOCC2)cc1	-12	-8	3	63*	0	23	59*	52*	20	16
